STAT3 act: STAT3 signaling activation; U3A cells, IL-6 STAT3-luciferase reporter, luminescence; 100% = signal with IL-6 EC80 alone; activation (% of control), % at 5.6 µM; 190,000 tested, 0.91% active;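 active means activation above the screen-wide mean of compound activation plus 3 SD, cut at about 130% in these data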;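 further: 0% = background luminescence of wells with medium and substrate only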
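system = STAT3-luciferase reporter U3A cells | reagent = IL-6 stimulus at 33 ng/mL final | timing = 1 h compound pre-exposure, 6 h IL-6 stimulation, 37 °C | measured by = luminescence | evaluation = % activation versus median of IL-6-stimulated wells | control set = IL-6-only wells as 100% reference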
STAT1 activator: increases IFN-gamma driven STAT1 reporter signal | NIH 3T3 STAT1-luciferase reporter, luminescence; 100% = IFN-gamma alone, no compound | AID 932 | 200,000 tested, 2.6% active | activation (% of control), % at 5.5 µM;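 active means activation above the screen-wide mean activation plus 3 SD, cut at about 130% in these data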;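 further: raw ratio to IFN-gamma control signal so 100% means no change and 0% no light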
APP 5'UTR act: activates APP 5'UTR luciferase reporter; activation, % at 2 µM; 190,000 tested, 1% active; SH-SY5Y APP 5'UTR luciferase reporter, luminescence; zero percent = DMSO vehicle wells; AID 1276;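 active means activation above a set limit, based on mean plus 3 SD of controls, cut at about 140% in these data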
NF-kB neuron act: NF-kB expression increase, human neuronal cells; NF-kB reporter expression; hits give high values; fold change at 12.5 µM; 190,000 tested, 1.6% active; in the data active means fold change above about 3.3
STAT1 blocker: reduces IFN-gamma driven STAT1 reporter signal | NIH 3T3 STAT1-luciferase reporter, luminescence | inhibition, % at 5.5 µM | 200,000 tested, 0.35% active | AID 920;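 active means inhibition above a set limit, the mean inhibition across all tested compounds plus 3 SD, cut at about 34% in these data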;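 further: 0% = IFN-gamma with DMSO and 100% = IFN-gamma with 300 µM nifuroxazide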
STAT3 blocker: STAT3 signaling inhibition. inhibition, % at 5.5 µM. AID 862. 190,000 tested, 0.89% active. U3A cells, IL-6 STAT3-luciferase reporter, luminescence; host cell line lacks STAT1;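 active means inhibition above the mean inhibition across all screened compounds plus 3 SD, cut at about 44% in these data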;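 further: 0% = DMSO only wells and 100% = 100 µM nifuroxazide control wells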
An asterisk follows results filed as active; x = no result shown. Shown are actives, neighbours in structure and some others; about 4.9% of the full set was active somewhere.

SMILES	STAT3 act	STAT1 activator	APP 5'UTR act	NF-kB neuron act	STAT1 blocker	STAT3 blocker
CCSc1nnc(-c2ccc(OC)cc2)o1	82	128	87	2.4	-31	24
Brc1cccc(-c2n[nH]c(-c3ccccc3)n2)c1	152*	138*	132	3.9*	-42	-55
CN(C)C1C(=O)c2ccccc2C1=O	106	100	5	0.96	0	-5
C=CCSc1nnc(-c2ccc(Cl)cc2Cl)o1	76	120	159*	7.5*	-22	33
Clc1ccc2nc(-c3ccc4c(c3)OCO4)cn2c1	29	40	158*	5*	65*	83*
CCCc1ccc(-c2ccc(C(=O)O)cc2)nc1	84	131*	92	2.6	-36	23
O=C(NCCc1ccccc1)C1CCN(C(=O)c2ccc([N+](=O)[O-])cc2)CC1	99	93	-13	1.3	8	6
O=C(Nc1cnc2ccccc2c1)N1CCCCC1	104	135*	86	2.2	-36	2
CC1(C)C2CC=C(/C=N/NC(=S)Nc3cccnc3)C1C2 (stereo not drawn)	107	103	18	1.1	-4	-6
CC(=O)c1c(C)[nH]c(C(=O)OC(C)C(=O)Nc2cc(S(=O)(=O)N3CCCCC3)ccc2Cl)c1C (stereo not drawn)	103	99	0	1.1	2	-6
COc1ccc2nc(/N=C(\N)NC(=O)C(C)(C)C)nc(C)c2c1	107	129*	16	0.7	-32	-3
COc1ccccc1/C=C/C=N/NC(=O)c1cnccn1	92	118	14	1.7	-22	12
Cc1ccnc(NC(=O)/C=C/c2ccccc2[N+](=O)[O-])c1	71	100	142*	7.7*	-1	38
Fc1ccccc1C1c2[nH]c3ccccc3c2CCN1Cc1cccn1-c1ncccn1 (stereo not drawn)	133	108	11	1.2	-11	-32
Cc1ccc(/C=N\NC(=O)c2csnn2)cc1	96	134*	23	2.3	-38	6
Cc1ccc2c(c1)Cc1nc3ccccc3nc1-2	41	44	116	2.8	61*	72*
c1csc(-c2ccc3ccccc3n2)c1	88	147*	43	2.2	-52	16
CCN(CC)S(=O)(=O)c1cc(C(=O)OCC(=O)Nc2ccc(-c3nc4ccc(C)cc4s3)cc2)ccc1F	72	145*	143*	6*	-50	38
Cn1c(C(=O)NC2CCCCC2)cc2sccc21	90	137*	77	1.9	-40	14
Cc1ccc(C(=O)N2NC(c3ccc(F)cc3)C3C(=O)N(c4ccc(C)c(C)c4)C(=O)C32)cc1 (stereo not drawn)	110	103	2	1.2	-3	-12
O=[N+]([O-])c1ccc(-c2nc3ccc([N+](=O)[O-])cc3[nH]2)cc1	94	131*	30	1.4	-35	18
N#C/C(=C\c1ccc(Sc2ccccc2)o1)c1nc2ccccc2[nH]1	109	107	139*	1.7	-5	-14
CCOc1ccc(C2c3[nH]c4ccccc4c3CCN2CCCn2cccn2)cc1 (stereo not drawn)	134*	96	-15	0.85	2	-32
O=C(CN1C(=O)c2ccccc2S1(=O)=O)NCc1ccco1	104	101	-13	1.1	-2	0
COc1cccc(N2CCN(C(=O)c3ccc4nc(N5CCCCC5)sc4c3)CC2)c1	121	136*	70	2.3	-40	-21
SMILES	STAT3 act	STAT1 activator	APP 5'UTR act	NF-kB neuron act	STAT1 blocker	STAT3 blocker
COc1ccccc1-c1nc2ccccc2nc1-c1ccccc1OC	109	93	x	0.95	8	-10
Cn1c(CSc2nc3ccccc3s2)nc2ccccc21	101	142*	61	2.1	-45	1
Cc1cc(C)n2cc(CSCc3ccco3)nc2n1	102	92	19	1.2	9	0
CCc1ccc(Nc2ncc3c(n2)CC(c2ccc(OC)cc2)CC3=O)cc1 (stereo not drawn)	101	107	9	0.99	-8	4
Cc1c(C(=O)Nc2cccc(N(C)S(C)(=O)=O)c2)cccc1[N+](=O)[O-]	100	93	-3	1.1	6	5
Cc1cc(C)n2nc(-c3ccccc3)cc2n1	119	142*	127	3.7*	-47	-20
c1ccc(CCN(Cc2ccccc2)C2CCN(C3CCCC3)CC2)cc1	103	96	7	0.83	4	8
